Tn6 DDE FP – DD(E)-Tn6 binding inhibition, primary FP screen | inhibition, % at 8.3 µM | 370,000 tested, 0.21% active | P02675 | AID 720509 | Fibrin DD(E) TRITC-Tn6 fluorescence polarization displacement;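 active means inhibition above a per-campaign cutoff: mean of compounds within control limits plus 3 SD, cut at about 15% in these data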;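 further: 0% = median of all compound wells on the plate and 100% = blocking peptide control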
DDE Tn7 FP inh – disrupts Tn7 cyclic peptide binding to fibrin D-Dimer-E complex. P02675. FP displacement of FITC-Tn7 peptide from fibrin DD(E); 0% = median of compound wells per plate. inhibition, % at 8.3 µM. 370,000 tested, 0.13% active. AID 720508;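 active means inhibition above the mean of compounds falling within the control limits plus 3 SD of them, cut at about 14% in these data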;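 further: 0% = plate median of compound wells and 100% = 10 µM Aha-Tn7 peptide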
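Test system – human fibrin DD(E) · Times – 10 min preincubation, 3 h with tracer, room temperature · Detection – fluorescence polarization of the labelled Tn7 tracer · Measure – percent inhibition normalized to high-control wells · Benchmarks – high control wells with 10 µM unlabelled Aha-Tn7 peptide (full inhibition) · Repeats – singlicate testing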
CRFBP-R2 block – antagonists of CRF-binding protein/CRF-R2 receptor complex. 350,000 tested, 0.59% active. HEK293 CRF-R2/CRF-BP, CRF-induced calcium fluorescence. inhibition, % at 11.8 µM. AID 588475;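 active means inhibition of the ligand-induced calcium signal above about 50% at the single tested concentration, limit read from the data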
CendR NRP1 mod – alters CendR peptide binding to human NRP-1 | O14786 | FAM-RPARPAR peptide binding to NRP-1, fluorescence polarization | inhibition, % at 25 µM | 360,000 tested, 0.85% active | AID 602438;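 active means inhibition or corrected inhibition above about 18%, plus a signal ratio from 0.5 to 1.5, limit read from the data, passing the limit was not always enough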
CRFR2-BP ag – agonists of human CRF-binding protein/CRF-R2 receptor complex; HEK293 CRF-R2/CRF-BP, calcium dye fluorescence (FLIPR); percent of saturating CRF peptide response; 350,000 tested, 0.46% active; activation, % at 13.2 µM;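 active means activation of at least 50%, plus an integration ratio under a set limit after plate pattern correction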;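 further: plate controls were neutral control wells without compound for no effect and CRF at EC100 for full effect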
KLK7 zymogen act – activates the human kallikrein-7 zymogen. P49862. purified proKLK7, EDANS-DABCYL substrate fluorescence; 100% is mature enzyme control, 0% vehicle. activation, % at 7 µM. 370,000 tested, 0.9% active. AID 652039;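 active means activation above the mean of all tested compounds plus 3 SD, computed per campaign excluding outliers beyond control limits, cut at about 13% in these data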
Target sequence (P49862 whole entry, looked up): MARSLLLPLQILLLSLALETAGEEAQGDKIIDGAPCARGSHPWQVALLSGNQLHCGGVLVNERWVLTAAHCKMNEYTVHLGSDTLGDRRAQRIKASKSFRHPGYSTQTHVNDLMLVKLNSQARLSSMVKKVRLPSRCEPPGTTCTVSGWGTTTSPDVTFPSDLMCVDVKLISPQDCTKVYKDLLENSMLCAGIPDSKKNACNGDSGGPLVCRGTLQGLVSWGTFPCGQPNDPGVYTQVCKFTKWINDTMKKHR
KLK7 act conf – proKLK7 activation, confirmation; shares compounds with KLK7 zymogen act; purified proKLK7, EDANS-DABCYL substrate fluorescence; scaled: vehicle 0, mature enzyme 100; activation, % at 7 µM; 3,200 tested, 68% active;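 active means activation, as change over the incubation, above the mean of all tested compounds plus 3 SD, cut at about 13% in these data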
EDANS-DABCYL int – fluorescence interference counter-screen for KLK7 activators. shares compounds with KLK7 zymogen act. EDANS-DABCYL substrate fluorescence interference, no enzyme, 4 h; solvent 0%, active enzyme control 100%. activation, % at 7 µM. 3,200 tested, 80% active. AID 686952;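 active means activation above the all-compound mean plus 3 SD, ignoring values outside control-based bounds, cut at about 4.8% in these data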;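 further: value is the 4 h activation minus the activation read at time zero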
EDANS interf – counter-screen for kallikrein-7 activators: EDANS-DABCYL interference, dose response | EC50, µM | shares compounds with KLK7 zymogen act | EDANS-DABCYL peptide fluorescence interference, no enzyme | 250 tested, 20% active;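 active means compounds that raise the fluorescence signal in this interference counterscreen, with EC50 at or below 10 µM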;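 further: intact quenched peptide substrate alone read at 355 nm excitation and 520 nm emission; signal is fluorescence gain from T0 to T4 after four hours at room temperature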
Numbers without * were called inactive; i = inactive; x = no result given. A selection: hits, their analogues and other compounds. The true share with any hit is near 2.9%.

SMILES	Tn6 DDE FP	DDE Tn7 FP inh	CRFBP-R2 block	CendR NRP1 mod	CRFR2-BP ag	KLK7 zymogen act	KLK7 act conf	EDANS-DABCYL int	others
COc1ccc(NC(=S)N(Cc2cccc(Br)c2)CC2CCC(C(=O)O)CC2)cc1 (stereo not drawn)	-2	1	0	10	-1	1	x	x
COC(=O)[C@]12C[C@H](CC(=O)NCc3ccc(C)o3)C(=O)N(CCC3=CCCCC3)C1=C[C@H](C(C)C)O[C@@H]2C1CC1	-4	5	x	x	x	1	x	x
O=C1NC(c2ccccc2O)Nc2ccccc21 (stereo not drawn)	-7	-6	-15	-8	1	22*	11	17*
Cc1ccc2nc3c(cc(C(=O)NCC4CCCO4)c(=N)n3C3CCCC3)c(=O)n2c1 (stereo not drawn)	-2	1	-1	-6	3	81*	72*	81*
COc1ccc(NC(=O)Nc2nnc(Cc3ccc(OC)c(OC)c3)s2)cc1	-4	3	3	8	0	0	x	x
COC(=O)c1ccc(NC2CC(=O)N(c3ccccc3C)C2=O)cc1 (stereo not drawn)	5	2	1	16	0	1	x	x
COc1ccc2oc(=O)c(C(=O)NCC3CCCO3)cc2c1 (stereo not drawn)	5	-4	-14	7	2	-10	x	x
O=C(c1ccccc1)c1cccs1	-3	-2	-1	7	1	0	x	x
CCN(CC)C(=O)COc1ccc2oc(-c3ccco3)cc(=O)c2c1	5	2	5	-1	1	28*	52*	55*
Cc1nnc(NC(=O)c2cc(-c3ccco3)nc3ccccc23)s1	-5	2	x	-24	x	24*	4	9.9*
CC(=O)N1CCc2c1cccc2S(=O)(=O)NC(CC(C)C)C(=O)Nc1ccc(Cl)c(Cl)c1 (stereo not drawn)	-9	6	x	x	x	0	x	x
CCOC(=O)C1CCN(Cc2cccc(OC)c2)CC1	7	2	-35	-1	-1	0	x	x
CCC1Cc2c(nc(N)c3c(N)nc(N4CCOCC4)c(C#N)c23)O1 (stereo not drawn)	6	2	8	-6	-3	19*	-16	-24
C=CCN1C(=O)c2n[nH]c(COC)c2C1c1ccc(F)cc1 (stereo not drawn)	1	1	x	x	x	0	x	x
COC(=O)C1=C(C)N(C)C(=NCc2cccc(C(F)(F)F)c2)NC1c1ccc(C(F)(F)F)cc1 (stereo not drawn)	-9	-1	x	x	x	0	x	x
CCOC(=O)C1CCN(C(=O)c2cc3c(=O)n4ccccc4nc3s2)CC1	-5	7	-7	14	1	42*	68*	71*
COc1ccc(NC(=O)N(C)[C@H]2C[C@H]3c4[nH]c5ccccc5c4CCN3C(=O)[C@H]2[C@H](C)O)cc1	-7	-1	-7	-8	8	88*	8	9.5*
c1ccc2nc3c(nc2c1)OCC1CCCCN31 (stereo not drawn)	0	2	16	3	-3	16*	18*	28*
[O-][n+]1c(/C=C/c2ccccc2)ccc2ccccc21	4	-1	15	-10	-1	3	x	x
S=c1[nH]nc(-c2cc3c(s2)-c2ccccc2CC3)o1	-5	-2	32	-3	-1	39*	70*	70*
Cc1cccn2c(=O)c3cc(C(=O)NCC4CCCO4)c(=N)n(C4CCCC4)c3nc12 (stereo not drawn)	-3	-4	2	-3	1	81*	-45	-56
COc1ccc2c(c1)c1ncn(CCN3CCCC3)c(=O)c1n2C	-2	-1	11	-19	0	24*	4	5.9*
Cn1c(C(=O)NC2CCCCC2)cc2c(=O)n3ccccc3nc21	-2	-2	-7	1	0	83*	81*	75*
CN[C@H]1C[C@H]2c3[nH]c4c(-c5ccc6c(c5)OCO6)cccc4c3CCN2C(=O)[C@H]1[C@H](C)O	1	7	x	x	x	0	x	x
CCCc1cc(=O)oc2c(CN3CCOCC3)c(O)ccc12	1	-4	0	-4	3	75*	72*	63*
SMILES	Tn6 DDE FP	DDE Tn7 FP inh	CRFBP-R2 block	CendR NRP1 mod	CRFR2-BP ag	KLK7 zymogen act	KLK7 act conf	EDANS-DABCYL int	others
C[C@]12c3[nH]c4cc(-c5ccco5)ccc4c3CCN1C(=O)[C@@H](CC(=O)NCc1ccco1)C[C@@H]2C(=O)N1CCOCC1	-5	-3	-4	-19	0	75*	81*	75*
O=C(c1ccco1)N1CCN(C(=O)c2cc3c(s2)-c2ccccc2OC3)CC1	-2	-4	-24	-7	6	23*	4	-67
CCOC(=O)C1CCCN(C(=O)Cn2nc(C)n3c(cc4c(OC)cccc43)c2=O)C1 (stereo not drawn)	1	-10	27	-2	-2	18*	8	6.4*
Cc1ccc(S(=O)(=O)/N=C(/Nc2cccc(C(=O)O)c2)c2ccccc2)cc1	-4	3	-17	2	0	1	x	x
CCOCCCNC(=O)c1cc2c(=O)[nH]c3ccccc3c2s1	-4	3	-19	3	-1	2	x	x
CC(=O)OCCn1c2nc(=O)[nH]c(=O)c-2nc2cc(C)c(C)cc21	2	5	-160	131	203*	31*	62*	71*
CCOC(=O)C1(CC2CCCCO2)CCN(Cc2nccn2-c2cccc(C)c2)CC1 (stereo not drawn)	6	-5	7	-2	0	1	x	x
COc1ccc2cc3cc(C(=O)NCCCN4CCC(C)CC4)oc3nc2c1	x	x	0	13	-1	x	x	x
O=C(COc1ccc2ccc(=O)oc2c1)NC1CCCC1	-8	-6	8	-4	1	1	x	x
Nc1ccc(C(=O)N/N=C/c2cccc(Oc3ccccc3)c2)cc1	-2	6	0	1	0	1	x	x
COc1ccc(C2NC(=O)c3ccccc3N2)c(OC)c1OC (stereo not drawn)	-7	-2	-18	-11	3	33*	45*	47*
C[C@H]1COc2cc(Br)ccc2S(=O)(=O)N1Cc1cn(CC2CCCCC2)nn1	1	-5	x	x	x	0	x	x
CCN(CC)CCNC(=O)c1ccc(NC(=O)c2cc(-c3ccco3)nc3ccccc23)cc1	1	7	-8	15	-2	31*	-34	-21
CCOC(=O)c1c2c3c(cccc3n(C)c1=O)C(=O)c1ccccc1-2	4	7	-26	25	-1	-1	x	x
COCCn1c(N)c(C(=O)NCC2CCCO2)c2nc3ccccc3nc21 (stereo not drawn)	0	6	26	-11	-2	13*	-143	-183
CC/C(C)=N/N1C(=O)c2ccccc2NC1(C)CC (stereo not drawn)	9	6	-9	-2	2	19*	45*	39*
Nc1ccn([C@@H]2O[C@H](C(=O)N3CCN(CCO)CC3)[C@@H](O)[C@H]2O)c(=O)n1	-1	-5	x	x	x	0	x	x
CCCCC1C2C(=O)N(c3ccccc3)C(=O)C2ON1c1ccccc1 (stereo not drawn)	-2	-1	2	3	1	1	x	x
